Reference: ChEMBL document CHEMBL5712920, “The histone methyltransferase inhibitor A-366 enhances hemoglobin expression in erythroleukemia cells upon co-exposure with chemical inducers in culture” (J Biol Res (Thessalon), 2021)

What was measured:
[1] = Cytotoxicity against HMBA-stiumulated mouse FLC clone 745 cells assessed as cell viability measured after 48 hrs by Neubauer chamber based microscopic analysis (reference value: 50.563%); format: toxicity; settings: HMBA-stimulated FLC clone 745 cells, read-out: Activity
[2] = Cytotoxicity against mouse FLC clone 745 cells assessed as reduction in cell viability measured after 48 hrs by Neubauer chamber based microscopic analysis; format: toxicity
[3] = target: N-lysine methyltransferase SMYD2 (Mus musculus) (UniProt Q8R5A0); assay: Inhibition of SMYD2 in HMBA-stiumulated mouse FLC clone 745 cells assessed as increase in erythroid differentiation at IC50 concentration measured after 96 hrs by benzidine-H2O2 based assay (reference value: 79.45%); format: cell-based
Chain of N-lysine methyltransferase SMYD2 (Mus musculus) (Q8R5A0 whole entry): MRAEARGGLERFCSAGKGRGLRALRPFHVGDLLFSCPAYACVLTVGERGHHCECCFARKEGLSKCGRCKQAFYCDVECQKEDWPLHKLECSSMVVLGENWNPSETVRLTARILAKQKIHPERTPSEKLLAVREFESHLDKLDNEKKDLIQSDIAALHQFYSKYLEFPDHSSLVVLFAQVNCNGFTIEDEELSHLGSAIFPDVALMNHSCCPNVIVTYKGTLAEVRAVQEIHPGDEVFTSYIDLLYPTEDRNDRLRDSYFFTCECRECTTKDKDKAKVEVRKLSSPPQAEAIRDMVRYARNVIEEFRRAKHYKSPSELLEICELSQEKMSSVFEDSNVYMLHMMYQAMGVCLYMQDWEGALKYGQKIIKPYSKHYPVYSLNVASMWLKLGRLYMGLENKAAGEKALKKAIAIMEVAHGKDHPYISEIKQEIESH

[4] = target: N-lysine methyltransferase SMYD2 (Mus musculus) (UniProt Q8R5A0); assay: Inhibition of SMYD2 in HMBA-stiumulated mouse FLC clone 745 cells assessed as increase in erythroid differentiation at IC50 concentration measured after 72 hrs by benzidine-H2O2 based assay (reference value: 69.6%); format: cell-based
[5] = Inhibition of G9a/GLP in HMBA-stiumulated mouse FLC clone 745 cells assessed as increase in erythroid differentiation at IC50 concentration measured after 96 hrs by benzidine-H2O2 based assay (reference value: 79.45%); settings: condition erythroleukemia
FLC clone 745 = assay: Cytotoxicity against mouse FLC clone 745 cells assessed as reduction in cell viability at IC50 concentration measured up to 96 hrs by Neubauer chamber based microscopic analysis; format: toxicity; settings: flc clone 745, 96 h
In short: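 MEL-745 cells treated continuously with compound at its previously determined 48 h IC50, without inducer, for up to 96 h. Total cell number counted daily in a Neubauer chamber. Final DMSO ≤0.2% v/v.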

[6] = Inhibition of G9a/GLP in HMBA-stiumulated mouse FLC clone 745 cells assessed as increase in erythroid differentiation at IC50 concentration measured after 72 hrs by benzidine-H2O2 based assay (reference value: 69.6%); settings: condition erythroleukemia
[7] = target: Protein arginine N-methyltransferase 3 (Mus musculus) (UniProt Q922H1); assay: Inhibition of PRMT3 in HMBA-stiumulated mouse FLC clone 745 cells assessed as increase in erythroid differentiation at IC50 concentration measured after 96 hrs by benzidine-H2O2 based assay (reference value: 79.45%); format: cell-based
Chain of Protein arginine N-methyltransferase 3 (Mus musculus) (Q922H1 whole entry): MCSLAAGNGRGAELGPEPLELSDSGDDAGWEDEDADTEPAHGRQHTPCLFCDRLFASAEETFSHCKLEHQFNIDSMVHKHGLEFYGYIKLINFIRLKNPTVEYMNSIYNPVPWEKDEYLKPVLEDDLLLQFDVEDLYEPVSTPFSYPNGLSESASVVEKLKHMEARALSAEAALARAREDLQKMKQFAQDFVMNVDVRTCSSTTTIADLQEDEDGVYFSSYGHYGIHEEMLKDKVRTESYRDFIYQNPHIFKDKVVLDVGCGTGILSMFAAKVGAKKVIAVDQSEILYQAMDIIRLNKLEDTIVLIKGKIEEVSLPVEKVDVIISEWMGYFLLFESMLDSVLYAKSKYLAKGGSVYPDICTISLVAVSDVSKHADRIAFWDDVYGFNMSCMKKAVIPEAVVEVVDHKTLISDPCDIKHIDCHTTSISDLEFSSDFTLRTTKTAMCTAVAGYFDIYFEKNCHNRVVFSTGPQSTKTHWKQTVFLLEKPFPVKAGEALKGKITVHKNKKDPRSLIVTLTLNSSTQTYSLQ

[8] = target: Protein arginine N-methyltransferase 3 (Mus musculus) (UniProt Q922H1); assay: Inhibition of PRMT3 in HMBA-stiumulated mouse FLC clone 745 cells assessed as increase in erythroid differentiation at IC50 concentration measured after 72 hrs by benzidine-H2O2 based assay (reference value: 69.6%); format: cell-based
[9] = target: Histone-lysine N-methyltransferase KMT5B (Mus musculus) (UniProt Q3U8K7); assay: Inhibition of SUV420H1 in HMBA-stiumulated mouse FLC clone 745 cells assessed as increase in erythroid differentiation at IC50 concentration measured after 72 hrs by benzidine-H2O2 based assay (reference value: 69.6%); format: cell-based
Chain of Histone-lysine N-methyltransferase KMT5B (Mus musculus) (Q3U8K7 whole entry): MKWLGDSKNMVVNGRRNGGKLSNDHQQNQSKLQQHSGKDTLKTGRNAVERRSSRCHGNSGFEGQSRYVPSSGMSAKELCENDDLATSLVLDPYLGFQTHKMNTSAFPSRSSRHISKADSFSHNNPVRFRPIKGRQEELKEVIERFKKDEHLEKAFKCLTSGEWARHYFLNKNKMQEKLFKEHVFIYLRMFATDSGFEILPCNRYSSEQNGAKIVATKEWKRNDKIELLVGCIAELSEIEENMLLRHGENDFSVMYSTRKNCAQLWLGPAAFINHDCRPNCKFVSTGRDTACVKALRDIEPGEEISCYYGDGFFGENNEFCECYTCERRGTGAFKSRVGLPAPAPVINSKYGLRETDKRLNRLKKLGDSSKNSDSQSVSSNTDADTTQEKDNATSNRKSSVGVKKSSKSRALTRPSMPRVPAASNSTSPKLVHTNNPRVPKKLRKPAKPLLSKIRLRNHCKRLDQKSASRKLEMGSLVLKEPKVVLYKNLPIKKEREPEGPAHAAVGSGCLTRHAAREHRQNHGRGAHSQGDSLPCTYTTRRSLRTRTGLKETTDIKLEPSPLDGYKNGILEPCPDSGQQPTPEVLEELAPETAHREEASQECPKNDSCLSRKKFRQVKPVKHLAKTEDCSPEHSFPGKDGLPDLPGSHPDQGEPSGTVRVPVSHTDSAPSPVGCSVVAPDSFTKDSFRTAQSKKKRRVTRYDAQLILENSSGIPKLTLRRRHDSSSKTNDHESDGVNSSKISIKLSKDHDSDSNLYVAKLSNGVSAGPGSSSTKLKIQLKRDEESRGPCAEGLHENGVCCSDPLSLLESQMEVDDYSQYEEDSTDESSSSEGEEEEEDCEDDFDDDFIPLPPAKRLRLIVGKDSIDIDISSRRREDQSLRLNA

[10] = target: Histone-lysine N-methyltransferase KMT5B (Mus musculus) (UniProt Q3U8K7); assay: Inhibition of SUV420H1 in HMBA-stiumulated mouse FLC clone 745 cells assessed as increase in erythroid differentiation at IC50 concentration measured after 96 hrs by benzidine-H2O2 based assay (reference value: 79.45%); format: cell-based
[11] = target: Histone-lysine N-methyltransferase EZH2 (Mus musculus) (UniProt Q61188); assay: Inhibition of EZH2 in HMBA-stiumulated mouse FLC clone 745 cells assessed as increase in erythroid differentiation at IC50 concentration measured after 96 hrs by benzidine-H2O2 based assay (reference value: 79.45%); format: cell-based
Chain of Histone-lysine N-methyltransferase EZH2 (Mus musculus) (Q61188 whole entry): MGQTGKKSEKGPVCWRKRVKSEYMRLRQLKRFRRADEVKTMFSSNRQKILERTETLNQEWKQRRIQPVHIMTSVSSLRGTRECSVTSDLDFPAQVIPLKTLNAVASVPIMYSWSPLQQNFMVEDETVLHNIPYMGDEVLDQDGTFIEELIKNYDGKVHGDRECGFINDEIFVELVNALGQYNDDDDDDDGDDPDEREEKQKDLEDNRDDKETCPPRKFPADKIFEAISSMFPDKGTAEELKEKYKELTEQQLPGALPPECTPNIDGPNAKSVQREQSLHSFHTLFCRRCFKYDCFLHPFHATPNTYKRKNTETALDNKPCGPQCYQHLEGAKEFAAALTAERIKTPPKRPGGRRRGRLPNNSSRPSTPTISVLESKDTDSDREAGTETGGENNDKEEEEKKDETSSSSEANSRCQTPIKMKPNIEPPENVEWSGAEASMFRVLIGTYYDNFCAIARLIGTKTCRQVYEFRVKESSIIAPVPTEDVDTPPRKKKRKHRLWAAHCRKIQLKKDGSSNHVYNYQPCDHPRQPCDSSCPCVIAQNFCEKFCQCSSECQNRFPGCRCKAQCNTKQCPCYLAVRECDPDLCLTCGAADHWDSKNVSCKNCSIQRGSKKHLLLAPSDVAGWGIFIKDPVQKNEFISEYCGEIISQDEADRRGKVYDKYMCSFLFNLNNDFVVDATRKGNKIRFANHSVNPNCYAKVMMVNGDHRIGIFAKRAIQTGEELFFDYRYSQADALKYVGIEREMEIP

[12] = target: Histone-lysine N-methyltransferase EZH2 (Mus musculus) (UniProt Q61188); assay: Inhibition of EZH2 in HMBA-stiumulated mouse FLC clone 745 cells assessed as increase in erythroid differentiation at IC50 concentration measured after 72 hrs by benzidine-H2O2 based assay (reference value: 69.6%); format: cell-based
[13] = target: Histone-lysine N-methyltransferase, H3 lysine-79 specific (Mus musculus) (UniProt F7CVL0); assay: Inhibition of DOT1L in HMBA-stiumulated mouse FLC clone 745 cells assessed as increase in erythroid differentiation at IC50 concentration measured after 96 hrs by benzidine-H2O2 based assay (reference value: 79.45%); format: cell-based
Chain of Histone-lysine N-methyltransferase, H3 lysine-79 specific (Mus musculus) (F7CVL0 as listed by the source): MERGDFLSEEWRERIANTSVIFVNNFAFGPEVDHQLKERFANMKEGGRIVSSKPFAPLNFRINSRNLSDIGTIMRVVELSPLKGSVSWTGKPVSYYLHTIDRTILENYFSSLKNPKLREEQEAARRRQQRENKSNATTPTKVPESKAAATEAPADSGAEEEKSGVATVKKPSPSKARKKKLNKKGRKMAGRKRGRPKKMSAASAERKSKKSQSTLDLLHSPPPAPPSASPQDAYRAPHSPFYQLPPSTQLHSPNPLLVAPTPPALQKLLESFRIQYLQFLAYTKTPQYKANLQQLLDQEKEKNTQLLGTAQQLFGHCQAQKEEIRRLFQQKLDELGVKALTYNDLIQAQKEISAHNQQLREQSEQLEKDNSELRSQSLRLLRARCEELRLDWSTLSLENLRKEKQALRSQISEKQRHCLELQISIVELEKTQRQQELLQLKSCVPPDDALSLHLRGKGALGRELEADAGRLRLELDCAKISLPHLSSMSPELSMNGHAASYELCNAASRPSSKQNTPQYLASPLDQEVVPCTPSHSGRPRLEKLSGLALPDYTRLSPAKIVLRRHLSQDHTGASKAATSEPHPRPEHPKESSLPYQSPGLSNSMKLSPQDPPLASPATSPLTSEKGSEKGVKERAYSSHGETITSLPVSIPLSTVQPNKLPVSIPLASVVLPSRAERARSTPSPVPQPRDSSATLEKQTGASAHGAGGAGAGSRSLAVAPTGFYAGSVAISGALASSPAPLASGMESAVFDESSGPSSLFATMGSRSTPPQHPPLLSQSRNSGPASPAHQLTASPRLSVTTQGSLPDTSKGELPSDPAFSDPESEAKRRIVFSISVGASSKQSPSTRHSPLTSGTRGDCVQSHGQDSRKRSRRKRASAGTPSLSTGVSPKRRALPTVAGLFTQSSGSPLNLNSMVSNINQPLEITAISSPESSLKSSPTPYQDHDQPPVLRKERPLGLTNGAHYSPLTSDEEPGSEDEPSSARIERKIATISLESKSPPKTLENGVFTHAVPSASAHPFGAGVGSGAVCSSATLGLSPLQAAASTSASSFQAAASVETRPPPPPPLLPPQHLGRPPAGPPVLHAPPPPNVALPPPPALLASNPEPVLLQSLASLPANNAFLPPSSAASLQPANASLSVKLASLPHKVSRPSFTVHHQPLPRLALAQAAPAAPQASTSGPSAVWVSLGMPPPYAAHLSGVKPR

[14] = target: Histone-lysine N-methyltransferase, H3 lysine-79 specific (Mus musculus) (UniProt F7CVL0); assay: Inhibition of DOT1L in HMBA-stiumulated mouse FLC clone 745 cells assessed as increase in erythroid differentiation at IC50 concentration measured after 72 hrs by benzidine-H2O2 based assay (reference value: 69.6%); format: cell-based

Compound	viability at 48 h [1]	IC50 at 48 h [2]	other results
CCN(C(=O)CO)[C@H]1CN(/C(=N\C#N)Nc2cccc(OC(F)F)c2)N=C1c1ccc(Cl)c(Cl)c1	22.8%	4700 nM	inhibition [3]: 22.6%; inhibition [4]: 12.7%
COc1cc2c(NC3CCN(C(C)C)CC3)nc(N3CCC(F)(F)CC3)nc2cc1OCCCN1CCCC1	4.2%	1600 nM	inhibition (INH) [5]: <1%; Activity (FLC clone 745): Toxic; inhibition (INH) [6]: <1%
O=C(NCC(=O)N1CCCC1)Nc1ccc2cnccc2c1	31.6%	11000 nM	inhibition [7]: 47.7%; inhibition [8]: 18.9%
Clc1cc2c(NC3CCCC3)nnc(-c3ccncc3)c2cc1Cl	27.2%	20000 nM	inhibition [9]: < 1%; inhibition [10]: 19%
CN1CCN(c2ccc(-c3cccc(CN4CCOCC4)c3)cc2NC(=O)c2c[nH]c(=O)cc2C(F)(F)F)CC1	7.57%		Activity (FLC clone 745): Toxic
Cc1cn(CCN2CCN(c3ccccc3-c3cc(C#N)cc(C(=O)NCCCN4CCCC4)c3)CC2)c2ccccc12	16.6%	680 nM	inhibition [3]: 9%; inhibition [4]: 1.3%
CCc1cc(C)[nH]c(=O)c1CNC(=O)c1cc(-c2ccc(N3CCN(C(C)C)CC3)nc2)cc2c1cnn2C(C)C	6.96%	3200 nM	inhibition [11]: < 1%; inhibition [12]: < 1%
O=C([C@@H](Cc1cccc(C(F)(F)F)c1)NS(=O)(=O)c1cc(F)c2c(c1)CCNC2)N1CCCC1	18.7%	20000 nM	
CCCc1cc(C)[nH]c(=O)c1CNC(=O)c1cc(-c2ccnc(N3CCN(C)CC3)c2)cc2c1cnn2C(C)C	20.6%	2200 nM	inhibition [11]: < 1%; inhibition [12]: < 1%
CC(C)N(CCCNC(=O)Nc1ccc(C(C)(C)C)cc1)C[C@H]1O[C@@H](n2cc(Br)c3c(N)ncnc32)[C@H](O)[C@@H]1O	23.9%	2300 nM	inhibition [13]: 6.64%; inhibition [14]: 4.3%
COc1cc2c(NC3CCN(C(C)C)CC3)nc(C3CCCCC3)nc2cc1OCCCN1CCCC1	7.56%	440 nM	inhibition (INH) [5]: <1%; Activity (FLC clone 745): Toxic; inhibition (INH) [6]: <1%
